Reference: ChEMBL document CHEMBL4270546, “A novel Anti-Cancer Stem Cells compound optimized from the natural symplostatin 4 scaffold inhibits Wnt/β-catenin signaling pathway” (Eur J Med Chem, 2018)
Active and inactive are the calls of the source. The rule behind the calls is not given here.

Tests used:
MDA-MB-231 = experiment: Antiproliferative activity against human MDA-MB-231 cells after 48 hrs by MTT assay; assay type: functional, cell-based; settings: MDA-MB-231, 48 h
A-375 [1] = experiment: Induction of apoptosis in human A375 cells assessed as late apoptotic cells at 1 uM after 48 hrs by Annexin V-FITC/propidium iodide staining based flow cytometry (reference value: 2.7%); assay type: functional
A-375 [2] = experiment: Antimigratory activity against human A375 cells at 0.25 uM after 24 hrs by transwell migration assay; assay type: functional, cell-based
Procedure, shortened: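 Cells seeded in the upper chamber of a transwell and incubated with compound (0.25 μM) for 24 h. Cells migrated to the lower chamber were imaged and counted against an untreated control. Mean ± sd, n = 3, two-way ANOVA.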

B16-F10 [3] = experiment: Induction of apoptosis in mouse B16F10 cells after 48 hrs by Annexin V-FITC/propidium iodide staining based flow cytometry; assay type: functional, cell-based
A-375 [4] = experiment: Inhibition of ALDH+ subpopulation of human A375 cells assessed as ALDH+ cells at 0.25 after 48 hrs by flow cytometry (reference value: 25.7%); assay type: functional; set-up: scale not given: the % may be the effect or the level left
A-375 [5] = experiment: Antimigratory activity against human A375 cells at 0.25 uM after 24 to 48 hrs by wound healing assay; assay type: functional, cell-based
Procedure, shortened: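 Wound-healing scratch assay on cells treated with or without compound (0.25 μM). Images recorded at 0, 24 and 48 h, and migration distance quantified. Mean ± sd, n = 3, two-way ANOVA.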

Mus musculus = experiment: Toxicity in C57BL/6J mouse implanted with mouse B16F10 cells assessed as change in body weight at 15 mg/kg/day, ip measured daily for 24 days; assay type: organism-based; settings: in vivo, 576 h
Procedure, shortened: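 C57BL/6J mice carrying subcutaneous B16F10 cell grafts; vehicle and treated groups (n = 5) followed for body weight, with tumours dissected and weighed on day 24; mean ± sd, two-way ANOVA.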

A-375 [6] = experiment: Inhibition of CD133+ sub-population of human A375 cells assessed as CD133+ cells at 0.5 after 48 hrs by flow cytometry (reference value: 4.54%); assay type: functional; set-up: scale not given: the % may be the effect or the level left
B16-F10 [7] = experiment: Inhibition of tumor sphere formation ability of mouse B16F10 cells at 0.25 to 0.5 uM pretreated for 48 hrs followed by cell culture for 7 days; assay type: functional, cell-based
Procedure, shortened: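 A375 or B16F10 cells pretreated with or without compound for 48 h, collected and replated on ultra-low attachment surfaces; after 7 days of culture, sphere number and size scored; mean ± sd, n = 3, two-way ANOVA.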

B16-F10 [8] = experiment: Induction of apoptosis in mouse B16F10 cells assessed as early apoptotic cells at 2 uM after 48 hrs by Annexin V-FITC/propidium iodide staining based flow cytometry (reference value: 0.022%); assay type: functional
B16-F10 [9] = experiment: Induction of apoptosis in mouse B16F10 cells assessed as necrotic cells at 1 uM after 48 hrs by Annexin V-FITC/propidium iodide staining based flow cytometry (reference value: 1.86%); assay type: functional
B16-F10 [10] = experiment: Anti-invasive activity against mouse B16F10 cells at 0.25 uM after 24 hrs by matrigel invasion assay; assay type: functional, cell-based
Procedure, shortened: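 Cells seeded in the upper chamber of a transwell with a Matrigel-precoated filter, incubated with compound (0.25 μM) for 24 h. Invaded cells imaged and counted against an untreated control. Mean ± sd, n = 3, two-way ANOVA.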

B16-F10 [11] = experiment: Induction of apoptosis in mouse B16F10 cells assessed as upregulation of p53 expression after 48 hrs by Western blot analysis
MCF7 = experiment: Antiproliferative activity against human MCF7 cells after 48 hrs by MTT assay; assay type: functional, cell-based; settings: MCF7, 48 h
A-375 [12] = experiment: Induction of apoptosis in human A375 cells assessed as upregulation of Bax expression after 48 hrs by Western blot analysis
B16-F10 [13] = experiment: Inhibition of CD133+ sub-population of mouse B16F10 cells assessed as CD133+ cells at 0.25 after 48 hrs by flow cytometry (reference value: 7.23%); assay type: functional; set-up: scale not given: the % may be the effect or the level left
B16-F10 [14] = experiment: Inhibition of colony formation in mouse B16F10 cells at 0.125 to 0.25 uM after 7 days by crystal violet staining based assay; assay type: functional, cell-based
Procedure, shortened: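 Clonogenic long-term growth assay: A375 or B16F10 cells grown under continuous compound exposure for 7 days, then colonies quantified; mean ± sd, n = 3, two-way ANOVA.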

B16-F10 [15] = experiment: Induction of apoptosis in mouse B16F10 cells assessed as early apoptotic cells at 1 uM after 48 hrs by Annexin V-FITC/propidium iodide staining based flow cytometry (reference value: 0.022%); assay type: functional
A-375 [16] = experiment: Induction of apoptosis in human A375 cells assessed as upregulation of cleaved PARP expression at 0.5 to 4 uM after 48 hrs by Western blot analysis; assay type: functional, cell-based
Procedure, shortened: (§1)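 Cells treated with compound at different concentrations (0.5-4 μM) for 48 h. Lysates probed by Western blot for cleaved PARP, active caspase-3, Bax and p53.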

A-375 [17] = experiment: Antiproliferative activity against human A375 cells after 48 hrs by MTT assay; assay type: functional, cell-based; settings: A-375, 48 h
A-375 [18] = experiment: Induction of apoptosis in human A375 cells assessed as necrotic cells at 1 uM after 48 hrs by Annexin V-FITC/propidium iodide staining based flow cytometry (reference value: 2.39%); assay type: functional
A-375 [19] = experiment: Induction of apoptosis in human A375 cells assessed as late apoptotic cells at 2 uM after 48 hrs by Annexin V-FITC/propidium iodide staining based flow cytometry (reference value: 2.7%); assay type: functional
PANC-1 = experiment: Antiproliferative activity against human PANC1 cells after 48 hrs by MTT assay; assay type: functional, cell-based; settings: PANC-1, 48 h
A-375 [20] = experiment: Downregulation of beta-catenin protein expression in human A375 cells after 48 hrs by Western blot analysis; assay type: functional, cell-based
Procedure, shortened: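 Cells treated with compound at different concentrations for 48 h. Western blot for STAT3, p-STAT3, β-catenin and c-Myc.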

B16-F10 [21] = experiment: Induction of apoptosis in mouse B16F10 cells assessed as late apoptotic cells at 2 uM after 48 hrs by Annexin V-FITC/propidium iodide staining based flow cytometry (reference value: 0.303%); assay type: functional
B16-F10 [22] = experiment: Induction of apoptosis in mouse B16F10 cells assessed as upregulation of cleaved PARP expression at 0.5 to 4 uM after 48 hrs by Western blot analysis; assay type: functional, cell-based; procedure, shortened: as §1
B16-F10 [23] = experiment: Induction of apoptosis in mouse B16F10 cells assessed as upregulation of Bax expression after 48 hrs by Western blot analysis

IC50 (MDA-MB-231): 922 nM | IC50 (MCF7): 2540 nM | IC50 (A-375 [17]): 801 nM | IC50 (PANC-1): 435 nM
SMILES: CC[C@H](C)[C@H](NC(=O)OCc1ccccc1)C(=O)N[C@@H](CC(C)C)C(=O)N[C@@H](CC(C)C)C(=O)N[C@@H](C)/C=C/C(=O)N1C(=O)C=C(OC)[C@@H]1C(C)C
Activity (A-375 [1]): 4.48% | Activity (A-375 [2]): Active | Activity (B16-F10 [3]): Dose-dependent effect | Activity (A-375 [4]): 13.3% | Activity (A-375 [5]): Active | Activity (Mus musculus): Non-Toxic | Activity (A-375 [6]): 0.867% | inhibition (B16-F10 [7]): Active | Activity (B16-F10 [8]): 31.8% | Activity (B16-F10 [9]): 1.37% | Activity (B16-F10 [10]): Active | p53 upregulation (B16-F10 [11]): Dose-dependent effect | Bax upregulation (A-375 [12]): Dose-dependent effect | Activity (B16-F10 [13]): 2.31% | inhibition (B16-F10 [14]): Active | Activity (B16-F10 [15]): 8.74% | Activity (A-375 [16]): Active | Activity (A-375 [18]): 4.16% | Activity (A-375 [19]): 8.11% | Activity (A-375 [20]): Dose-dependent effect | Activity (B16-F10 [21]): 32.9% | Activity (B16-F10 [22]): Active | Bax upregulation (B16-F10 [23]): Dose-dependent effect
